Experimental data as given in ChEMBL document CHEMBL1127320, “Dual-action cephalosporins incorporating a 3'-tertiary-amine-linked quinolone” (J Med Chem, 1994).
Values after ≈ are worked out from the molar mass of the structure shown.

Legend:
Citrobacter freundii = assay: In vitro minimum inhibitory concentration was measured against Citrobacter freundii BS-16 (beta lactamase producer) strain.; type: functional
How it was run: (§1)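 MICs were determined by agar dilution with 2-fold dilutions giving final 128–0.0156 µg/mL, extended to 0.000977 µg/mL where needed. Streptococci were tested on brain heart infusion agar plus 20 units/mL catalase, Proteus on Mueller-Hinton with 3% agar, and others on Mueller-Hinton agar. Inocula were 100-fold-diluted overnight cultures, about 3 × 10^4 CFU/spot, read after overnight incubation at 36 °C.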

Pseudomonas aeruginosa [1] = assay: In vitro minimum inhibitory concentration was measured against Pseudomonas aeruginosa 18S/H strain.; type: functional
How it was run: (§2)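 Streptococci were tested on brain heart infusion agar plus 20 units/mL catalase, Proteus on Mueller-Hinton with 3% agar, and others on Mueller-Hinton agar. Inocula were 100-fold-diluted overnight cultures, about 3 × 10^4 CFU/spot, read after overnight incubation at 36 °C.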

Escherichia coli [2] = assay: In vitro minimum inhibitory concentration was measured against Escherichia coli ATCC 25922 strain.; type: functional; how it was run: as §2
Proteus mirabilis = assay: In vitro minimum inhibitory concentration was measured against Proteus mirabilis 90 strain.; type: functional; how it was run: as §2
Serratia marcescens = assay: In vitro minimum inhibitory concentration was measured against Serratia marcescens 1071(beta lactamase producer) strain.; type: functional; how it was run: as §2
Enterobacter cloacae [3] = assay: In vitro minimum inhibitory concentration was measured against Enterobacter cloacae p99 (beta lactamase producer) strain.; type: functional
Staphylococcus aureus [4] = assay: In vitro minimum inhibitory concentration was measured against Staphylococcus aureus 67-0 (Methicillin resistant) strain.; type: functional
Micrococcus luteus = assay: In vitro minimum inhibitory concentration was measured against Micrococcus luteus ATCC 9341 strain.; type: functional; how it was run: as §2
Staphylococcus aureus [5] = assay: In vitro minimum inhibitory concentration was measured against Staphylococcus aureus 753 (Methicillin resistant) strain.; type: functional
Escherichia coli [6] = assay: In vitro minimum inhibitory concentration was measured against Escherichia coli 257 strain.; type: functional; how it was run: as §2
Enterococcus faecalis = assay: In vitro minimum inhibitory concentration was measured against Enterococcus faecalis ATCC 29212 strain.; type: functional; how it was run: as §2
Proteus vulgaris = assay: In vitro minimum inhibitory concentration was measured against Proteus vulgaris 1028BC (beta lactamase producer) strain.; type: functional; how it was run: as §2
Enterobacter cloacae [7] = assay: In vitro minimum inhibitory concentration was measured against Enterobacter cloacae 5699 strain.; type: functional
Staphylococcus aureus [8] = assay: In vitro minimum inhibitory concentration was measured against Staphylococcus aureus smith strain.; type: functional
Escherichia coli [9] = assay: In vitro minimum inhibitory concentration was measured against Escherichia coli TEM-1 (Beta lactamase producer) strain.; type: functional; how it was run: as §2
Pseudomonas aeruginosa [10] = assay: In vitro minimum inhibitory concentration was measured against Pseudomonas aeruginosa 8780 strain.; type: functional; how it was run: as §2
Streptococcus pneumoniae = assay: In vitro minimum inhibitory concentration was measured against Streptococcus pneumoniae 6301 strain; type: functional; how it was run: as §2
Streptococcus pyogenes = assay: In vitro minimum inhibitory concentration was measured against Streptococcus pyogenes 4 strain.; type: functional; how it was run: as §2
Klebsiella pneumoniae = assay: In vitro minimum inhibitory concentration was measured against Klebsiella pneumoniae A strain.; type: functional; how it was run: as §2
[11] = molecular target: T1, Penicillin-binding protein 1A (Escherichia coli K-12) (UniProt P02918); assay: Affinity against penicillin binding protein 1a of Escherichia coli UB1005 (DC0) was evaluated.
T1 sequence (whole entry): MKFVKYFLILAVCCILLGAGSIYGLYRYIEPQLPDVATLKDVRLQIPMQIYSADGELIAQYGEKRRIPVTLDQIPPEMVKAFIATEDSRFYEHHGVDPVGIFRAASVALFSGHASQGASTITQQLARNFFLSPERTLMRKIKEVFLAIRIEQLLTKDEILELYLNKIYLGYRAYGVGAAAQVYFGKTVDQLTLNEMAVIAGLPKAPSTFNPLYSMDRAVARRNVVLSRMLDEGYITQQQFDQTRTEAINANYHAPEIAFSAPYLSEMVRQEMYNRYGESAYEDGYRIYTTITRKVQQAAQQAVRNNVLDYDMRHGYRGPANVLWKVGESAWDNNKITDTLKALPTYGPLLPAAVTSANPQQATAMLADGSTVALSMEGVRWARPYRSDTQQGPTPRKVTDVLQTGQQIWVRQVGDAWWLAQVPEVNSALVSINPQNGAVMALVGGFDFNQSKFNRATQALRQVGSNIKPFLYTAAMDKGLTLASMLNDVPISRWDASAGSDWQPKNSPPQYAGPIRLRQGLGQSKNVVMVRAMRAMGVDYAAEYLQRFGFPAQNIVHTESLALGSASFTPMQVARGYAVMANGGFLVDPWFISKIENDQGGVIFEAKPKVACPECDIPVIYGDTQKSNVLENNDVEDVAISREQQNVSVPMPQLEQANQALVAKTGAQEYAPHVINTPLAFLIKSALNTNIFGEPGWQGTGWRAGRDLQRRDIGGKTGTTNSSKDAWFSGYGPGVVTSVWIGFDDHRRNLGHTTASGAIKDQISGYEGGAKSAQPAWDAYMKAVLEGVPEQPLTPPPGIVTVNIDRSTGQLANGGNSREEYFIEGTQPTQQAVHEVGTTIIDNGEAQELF
How it was run: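 Solubilized membranes from sonicated E. coli UB1005 were used. Binding to penicillin-binding proteins was measured as inhibition of [14C]penicillin G binding.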

[12] = molecular target: T2, Penicillin-binding protein 1B (Escherichia coli K-12) (UniProt P02919); assay: Affinity for penicillin binding protein 1b of Escherichia coli UB1005 (DC0) was evaluated.; set-up: unit not given here
T2 sequence (whole entry): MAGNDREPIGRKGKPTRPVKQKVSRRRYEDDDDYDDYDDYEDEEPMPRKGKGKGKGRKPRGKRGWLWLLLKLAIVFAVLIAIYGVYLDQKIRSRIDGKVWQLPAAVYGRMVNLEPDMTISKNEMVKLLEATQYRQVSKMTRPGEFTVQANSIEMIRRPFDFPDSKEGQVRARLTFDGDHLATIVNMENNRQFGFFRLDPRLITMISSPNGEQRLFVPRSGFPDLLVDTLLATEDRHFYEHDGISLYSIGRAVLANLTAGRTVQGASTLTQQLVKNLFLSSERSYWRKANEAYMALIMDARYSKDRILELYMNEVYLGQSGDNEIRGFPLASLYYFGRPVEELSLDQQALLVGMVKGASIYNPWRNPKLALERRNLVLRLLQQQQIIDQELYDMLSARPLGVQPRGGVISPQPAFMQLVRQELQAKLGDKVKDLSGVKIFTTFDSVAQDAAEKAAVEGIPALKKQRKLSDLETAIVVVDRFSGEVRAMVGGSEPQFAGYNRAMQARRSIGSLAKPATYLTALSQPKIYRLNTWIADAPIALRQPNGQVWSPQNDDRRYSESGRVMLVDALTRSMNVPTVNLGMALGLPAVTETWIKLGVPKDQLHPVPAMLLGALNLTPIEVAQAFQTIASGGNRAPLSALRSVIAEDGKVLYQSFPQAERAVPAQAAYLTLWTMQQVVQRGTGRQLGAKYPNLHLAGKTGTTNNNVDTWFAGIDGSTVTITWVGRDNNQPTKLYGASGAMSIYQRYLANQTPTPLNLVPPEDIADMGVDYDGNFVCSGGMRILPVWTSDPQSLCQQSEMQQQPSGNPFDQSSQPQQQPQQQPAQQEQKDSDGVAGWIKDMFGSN
How it was run: (§3)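 Solubilised membranes from sonicated E. coli UB1005 served as the binding-protein source. Binding was read as inhibition of [14C]penicillin G binding.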

Escherichia coli [13] = assay: Minimum inhibitory concentration against E. coli UB1005 (DC0)
[14] = molecular target: T3, Peptidoglycan D,D-transpeptidase MrdA (Escherichia coli K-12) (UniProt P0AD65); assay: Affinity for penicillin binding protein 2 of Escherichia coli UB1005 (DC0) was evaluated.; set-up: unit not given here; how it was run: as §3
T3 sequence (whole entry): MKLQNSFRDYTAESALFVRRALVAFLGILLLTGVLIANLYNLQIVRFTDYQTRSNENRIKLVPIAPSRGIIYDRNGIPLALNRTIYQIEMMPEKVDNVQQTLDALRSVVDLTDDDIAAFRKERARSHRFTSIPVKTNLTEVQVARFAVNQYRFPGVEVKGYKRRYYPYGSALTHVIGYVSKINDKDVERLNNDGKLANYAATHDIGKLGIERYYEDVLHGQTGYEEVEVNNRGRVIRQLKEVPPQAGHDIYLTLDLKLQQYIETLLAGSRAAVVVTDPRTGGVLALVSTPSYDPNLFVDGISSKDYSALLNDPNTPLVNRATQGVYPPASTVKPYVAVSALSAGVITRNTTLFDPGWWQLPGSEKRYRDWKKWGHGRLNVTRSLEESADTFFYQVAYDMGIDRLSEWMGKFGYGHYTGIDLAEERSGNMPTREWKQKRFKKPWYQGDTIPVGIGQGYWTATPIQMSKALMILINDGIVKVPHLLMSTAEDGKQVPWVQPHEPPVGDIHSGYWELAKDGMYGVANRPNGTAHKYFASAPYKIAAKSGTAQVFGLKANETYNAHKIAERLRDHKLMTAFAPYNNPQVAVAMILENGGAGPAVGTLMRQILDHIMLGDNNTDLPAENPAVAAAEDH

Escherichia coli [15] = assay: Minimum inhibitory concentration for DC2, a permeability mutant; how it was run: as §1
[16] = tested on: Penicillin-binding protein 3 (Escherichia coli); assay: Affinity for penicillin binding protein 3 of Escherichia coli UB1005 (DC0) was evaluated.; set-up: unit not given here
[17] = molecular target: T1, Penicillin-binding protein 1A (Escherichia coli K-12); assay: Affinity for penicillin binding protein 1a of Escherichia coli UB1005 (DC0) was evaluated.; set-up: unit not given here; how it was run: as §3
[18] = Half life was measured as degradation by HPLC analysis.; type: ADME

Row | Compound | MIC (Citrobacter freundii) [µg/mL] | MIC (Pseudomonas aeruginosa [1]) [µg/mL] | MIC (Escherichia coli [2]) [µg/mL] | MIC (Proteus mirabilis) [µg/mL] | MIC (Serratia marcescens) [µg/mL] | MIC (Enterobacter cloacae [3]) [µg/mL] | MIC (Staphylococcus aureus [4]) [µg/mL] | MIC (Micrococcus luteus) [µg/mL] | MIC (Staphylococcus aureus [5]) [µg/mL] | MIC (Escherichia coli [6]) [µg/mL] | MIC (Enterococcus faecalis) [µg/mL] | MIC (Proteus vulgaris) [µg/mL] | MIC (Enterobacter cloacae [7]) [µg/mL] | MIC (Staphylococcus aureus [8]) [µg/mL] | MIC (Escherichia coli [9]) [µg/mL] | MIC (Pseudomonas aeruginosa [10]) [µg/mL] | MIC (Streptococcus pneumoniae) [µg/mL] | Binding affinity [12] | MIC (Escherichia coli [13]) [µg/mL] | Binding affinity [14] | also measured
1 | CC(=O)OCC1=C(C(=O)O)N2C(=O)[C@@H](NC(=O)C(O)c3ccccc3)[C@H]2SC1 (stereo partly drawn) | > 128 | > 128 | 2 (≈ 4.92 µM) | 2 (≈ 4.92 µM) | > 128 | > 128 | 64 (≈ 157 µM) | 0.125 (≈ 0.308 µM) | 128 (≈ 315 µM) | 2 (≈ 4.92 µM) | 16 (≈ 39.4 µM) | > 128 | 16 (≈ 39.4 µM) | 0.5 (≈ 1.23 µM) | 8 (≈ 19.7 µM) | > 128 | 0.125 (≈ 0.308 µM) |  |  |  | MIC (Streptococcus pyogenes): 0.063 µg/mL (≈ 0.155 µM); MIC (Klebsiella pneumoniae): 2 µg/mL (≈ 4.92 µM)
2 | CCN1CCN(C(=O)N[C@@H](C(=O)N[C@@H]2C(=O)N3C(C(=O)O)=C(CSc4nnnn4C)CS[C@H]23)c2ccc(O)cc2)C(=O)C1=O |  |  |  |  |  |  |  |  |  |  |  |  |  |  |  |  |  | 10 | 0.031 (≈ 0.048 µM) | 2 | Binding affinity [11]: 10
3 | Nc1nc(/C(=N/OCC(=O)O)C(=O)N[C@@H]2C(=O)N3C(C(=O)O)=C(CN4CCN(c5cc6c(cc5F)c(=O)c(C(=O)O)cn6C5CC5)CC4)CS[C@H]23)cs1 | 1 (≈ 1.3 µM) | 4 (≈ 5.19 µM) | 0.5 (≈ 0.649 µM) | 2 (≈ 2.59 µM) | 2 (≈ 2.59 µM) | 0.25 (≈ 0.324 µM) | 32 (≈ 41.5 µM) | 1 (≈ 1.3 µM) | 8 (≈ 10.4 µM) | 0.25 (≈ 0.324 µM) | 16 (≈ 20.8 µM) | 1 (≈ 1.3 µM) | 1 (≈ 1.3 µM) | 8 (≈ 10.4 µM) | 0.5 (≈ 0.649 µM) | 8 (≈ 10.4 µM) | 0.25 (≈ 0.324 µM) | > 100 | 2 (≈ 2.59 µM) | > 100 | MIC (Escherichia coli [15]): 4 µg/mL (≈ 5.19 µM); Binding affinity [16]: 2; Binding affinity [17]: > 100; MIC (Streptococcus pyogenes): 0.125 µg/mL (≈ 0.162 µM); MIC (Klebsiella pneumoniae): 1 µg/mL (≈ 1.3 µM)
4 | O=C(O)C1=C(CN2CCN(c3cc4c(cc3F)c(=O)c(C(=O)O)cn4C3CC3)CC2)CS[C@@H]2[C@H](NC(=O)C(C(=O)O)c3ccccc3)C(=O)N12 (stereo partly drawn) | 0.063 (≈ 0.0893 µM) |  |  |  |  | 0.063 (≈ 0.0893 µM) |  |  |  |  | 32 (≈ 45.3 µM) |  |  |  |  |  |  | > 100 | 4 (≈ 5.67 µM) | > 100 | MIC (Escherichia coli [15]): 2 µg/mL (≈ 2.83 µM); half-life [18]: 228 h; Binding affinity [16]: 100; Binding affinity [17]: > 100
